ChEMBL document CHEMBL4052833, “Design, Synthesis, and Biological Activity of New N-(Phenylmethyl)-benzoxazol-2-thiones as Macrophage Migration Inhibitory Factor (MIF) Antagonists: Efficacies in Experimental Pulmonary Hypertension” (J Med Chem, 2018)
Converted amounts (≈) assume the structure as drawn. The source made the active and inactive calls. No cut-off for these calls is given here.

Assays:
[1] = tested on: DU-145; assay: Inhibition of cell survival in MIF dependent human DU145 cells at 100 uM after 24 hrs by MTT assay; assay type: functional; details: for inhibition at 100 µM: DU-145, 24 h
How it was run: (§1)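 DU-145 (RPMI) or iPAH endothelial cells (MCDB131) grown 24 h with 10% FCS, washed, then exposed 24 h serum-free to 10, 50 or 100 µM compound. MTT 5 mg/mL added for 6 h, medium removed, DMSO added, absorbance read at 590 nm.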

[2] = biological target: T1, Macrophage migration inhibitory factor (Homo sapiens, UniProt P14174); assay: Inhibition of recombinant human MIF tautomerase activity using 4-HPP as substrate preincubated for 15 mins followed by substrate addition measured after 360 secs
T1 sequence (P14174 whole entry): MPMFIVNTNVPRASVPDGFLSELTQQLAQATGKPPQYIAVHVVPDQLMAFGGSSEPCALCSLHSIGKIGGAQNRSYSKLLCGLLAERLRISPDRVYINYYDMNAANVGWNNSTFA
How it was run: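 Recombinant human MIF (100 nM) preincubated 15 min with 8 inhibitor concentrations, 0–10 µM; 4-HPP substrate, pre-equilibrated overnight at 4°C in 50 mM ammonium acetate, added in 0.435 M boric acid pH 6.6 at room temperature. Absorbance increase at 305 nm followed over 0–360 s; Ki determined; at least 3 independent replicates.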

[3] = tested on: Rattus norvegicus; assay: Anti-hypertensive activity in MCT-induced pulmonary hypertension Wistar rat model at 30 mg/kg/day administered via oral gavage for 2 weeks starting from 2 weeks post MCT challenge; assay type: functional, organism-based
How it was run: (§2)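 Young male Wistar rats (100 g) given single subcutaneous monocrotaline 60 mg/kg; from 2 weeks later, dosed daily by gavage for 2 weeks at 30 mg.kg.day-1 in 33% DMSO in propylene glycol:saline (68:32), or vehicle alone. Under isoflurane, jugular catheter advanced into pulmonary artery for pressure; cardiac output by thermodilution; RV hypertrophy as Fulton index.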

[4] = tested on: DU-145; assay: Induction of apoptosis in human DU145 cells assessed as increase in caspase 3/7 activity after 24 hrs by fluorescence based assay; assay type: functional, cell-based
How it was run: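 DU-145 cells exposed to increasing doses for 24 h; caspase-3/7 activity measured by fluorogenic Apo-ONE read-out.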

[5] = tested on: DU-145; assay: Induction of apoptosis in human DU145 cells at 100 uM by TUNEL assay; assay type: functional, cell-based
[6] = tested on: Rattus norvegicus; assay: Cardiotoxicity in MCT-induced pulmonary hypertension Wistar rat model assessed as induction of cardiac fibrosis at 30 mg/kg/day administered via oral gavage for 2 weeks starting from 2 weeks post MCT challenge measured post last dose by picrosirius red staining based assay; assay type: toxicity, organism-based; details: in vivo, 336 h
How it was run: (§3)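 Monocrotaline rat model as above (60 mg/kg s.c.; daily gavage 30 mg/kg/day for 2 weeks starting 2 weeks post-MCT, DMSO/propylene glycol/saline vehicle). Heart sections deparaffinized and stained with Picrosirius red for collagen; collagen area fraction scored in right and left ventricle myocardium against control rats.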

[7] = tested on: DU-145; assay: Antiproliferative activity against human DU145 cells by BrdU-incorporation based time-resolved fluorescence analysis
[8] = tested on: DU-145; assay: Inhibition of cell survival in MIF dependent human DU145 cells after 24 hrs by MTT assay; assay type: functional, cell-based; details: DU-145, 24 h; how it was run: as §1
[9] = tested on: Rattus norvegicus; assay: Cardioprotective activity in MCT-induced pulmonary hypertension Wistar rat model assessed as reversal of increased collagen fibers in endomysium at 30 mg/kg/day administered via oral gavage for 2 weeks starting from 2 weeks post MCT challenge measured post last dose by picrosirius red staining-based assay; assay type: functional, organism-based; how it was run: as §3
[10] = tested on: Rattus norvegicus; assay: Toxicity in MCT-induced pulmonary hypertension Wistar rat model assessed as change in heart rate at 30 mg/kg/day administered via oral gavage for 2 weeks starting from 2 weeks post MCT challenge; assay type: organism-based; details: in vivo, 336 h; how it was run: as §2
[11] = tested on: DU-145; assay: Induction of apoptosis in human DU145 cells assessed as late apoptotic cells at 100 uM by Annexin V-FITC-staining based FACS analysis (reference value: 2.34%); assay type: functional
[12] = tested on: Rattus norvegicus; assay: Cardiotoxicity in MCT-induced pulmonary hypertension Wistar rat model assessed as effect on collagen area fraction in left ventricle at 30 mg/kg/day administered via oral gavage for 2 weeks starting from 2 weeks post MCT challenge measured post last dose by picrosirius red staining based assay; assay type: toxicity, organism-based; details: in vivo, 336 h; how it was run: as §3
[13] = biological target: T2, Macrophage migration inhibitory factor (Homo sapiens) (UniProt P14174); assay: Inhibition of recombinant human MIF-induced AKT phosphorylation in idiopathic pulmonary arterial hypertension patient derived primary pulmonary endothelial cells by Western blot analysis
T2 sequence (whole entry): T1 sequence (P14174 whole entry)
How it was run: (§4)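 iPAH-derived pulmonary endothelial cells stimulated with 50 ng/mL recombinant MIF (endotoxin <0.07 EU/µg) with increasing antagonist doses; lysed and sonicated in RIPA with protease/phosphatase inhibitors, 30 µg protein immunoblotted for pAKT/AKT and pERK1/2/ERK.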

[14] = tested on: DU-145; assay: Induction of apoptosis in human DU145 cells assessed as viable cells at 100 uM by Annexin V-FITC-staining based FACS analysis (reference value: 94.9%); assay type: functional; details: read-out: Activity
[15] = tested on: Rattus norvegicus; assay: Anti-hypertensive activity in MCT-induced pulmonary hypertension Wistar rat model assessed as reduction in mean pulmonary artery pressure at 30 mg/kg/day administered via oral gavage for 2 weeks starting from 2 weeks post MCT challenge measured post last dose; assay type: functional, organism-based; how it was run: as §2
[16] = tested on: Rattus norvegicus; assay: Anti-hypertensive activity in MCT-induced pulmonary hypertension Wistar rat model assessed as reduction in right ventricular hypertrophy at 30 mg/kg/day administered via oral gavage for 2 weeks starting from 2 weeks post MCT challenge measured post last dose; assay type: functional, organism-based; how it was run: as §2
[17] = biological target: T2, Macrophage migration inhibitory factor (Homo sapiens); assay: Inhibition of recombinant human MIF-induced ERK phosphorylation in idiopathic pulmonary arterial hypertension patient derived primary pulmonary endothelial cells by Western blot analysis; how it was run: as §4
[18] = tested on: DU-145; assay: Induction of apoptosis in human DU145 cells assessed as early apoptotic cells at 100 uM by Annexin V-FITC-staining based FACS analysis (reference value: 2.5%); assay type: functional
[19] = Aqueous solubility in pH 7.4 PBS buffer at […] after 24 hrs; assay type: physicochemical
[20] = tested on: DU-145; assay: Induction of apoptosis in human DU145 cells assessed as necrotic cells at 100 uM by Annexin V-FITC-staining based FACS analysis (reference value: 0.22%); assay type: functional
[21] = tested on: Rattus norvegicus; assay: Toxicity in MCT-induced pulmonary hypertension Wistar rat model assessed as change in body weight at 30 mg/kg/day administered via oral gavage for 2 weeks starting from 2 weeks post MCT challenge; assay type: organism-based; details: in vivo, 336 h; how it was run: as §2
[22] = Inhibition of cell survival in idiopathic pulmonary arterial hypertension patient derived primary pulmonary endothelial cells at 100 uM after 24 hrs by MTT assay; assay type: functional; details: Homo sapiens; how it was run: as §1
[23] = tested on: Rattus norvegicus; assay: Toxicity in MCT-induced pulmonary hypertension Wistar rat model assessed as change in systemic blood pressure at 30 mg/kg/day administered via oral gavage for 2 weeks starting from 2 weeks post MCT challenge; assay type: organism-based; details: in vivo, 336 h; how it was run: as §2

Compound: Cc1ccc2c(c1)oc(=S)n2Cc1ccccc1
- inhibition at 100 µM [1]: 24%

Compound: COc1ccccc1Cn1c(=S)oc2ccc(C)cc21
- inhibition at 100 µM [1]: 29%

Compound: FC(F)(F)c1ccc2oc(=S)n(Cc3ccccc3)c2c1
- inhibition at 100 µM [1]: 48%

Compound: Cc1ccc2oc(=S)n(Cc3ccc(Cl)cc3)c2c1
- inhibition at 100 µM [1]: 22%

Compound: Cc1ccc2oc(=S)n(Cc3ccc(F)c(O)c3)c2c1
- Ki [2]: 2000 to 5000 nM
- inhibition at 100 µM [1]: 31%

Compound: Cc1ccc2oc(=S)n(Cc3ccccc3)c2c1
- Ki [2]: 1000 to 3000 nM
- inhibition at 100 µM [1]: 36%

Compound: Cc1ccc2oc(=S)n(Cc3cccc(F)c3)c2c1
- inhibition at 100 µM [1]: 46%

Compound: Cc1ccc2oc(=S)n(Cc3cccc([N+](=O)[O-])c3)c2c1
- inhibition at 100 µM [1]: 24%

Compound: Fc1ccc2oc(=S)n(Cc3ccccc3)c2c1
- inhibition at 100 µM [1]: 31%

Compound: COc1ccc(Cn2c(=S)oc3ccc(C)cc32)cc1
- inhibition at 100 µM [1]: 36%

Compound: Cc1ccc2oc(=S)n(Cc3ccccc3C)c2c1
- inhibition [1]: inactive

Compound: COc1ccc2oc(=S)n(Cc3cccc(O)c3)c2c1
- inhibition at 100 µM [1]: 16%

Compound: Cc1ccc(Cn2c(=S)oc3ccc(C)cc32)cc1
- inhibition [1]: inactive

Compound: Oc1cc(Cn2c(=S)oc3ccc(C(F)(F)F)cc32)ccc1F
- Activity [3]: Active
- Activity [4]: Dose-dependent effect
- Activity [5]: Active
- Activity [6]: Non-Toxic
- Ki [2]: 300 to 1000 nM
- Activity [7]: Dose-dependent effect
- EC50 [8]: 60500 nM
- Activity [9]: Active
- Activity [10]: Non-Toxic
- Activity [11]: 14.5%
- Activity [12]: Non-Toxic
- inhibition [13]: Dose-dependent effect
- viability at 100 µM [14]: 47.9%
- Activity [15]: Active
- Activity [16]: Active
- inhibition at 100 µM [1]: 84%
- inhibition [17]: Dose-dependent effect
- Activity [18]: 16.7%
- solubility at 24 h [19]: 3 to 4 µM (≈ 1.03 to 1.37 µg/mL)
- Activity [20]: 20.8%
- Activity [21]: Non-Toxic
- inhibition at 100 µM [22]: 70%
- Activity [23]: Non-Toxic

Compound: Cc1ccc2oc(=S)n(Cc3ccccc3[N+](=O)[O-])c2c1
- inhibition at 100 µM [1]: 14%

Compound: S=c1oc2ccccc2n1Cc1ccccc1
- inhibition [1]: inactive

Compound: Cc1ccc2oc(=S)n(Cc3ccccc3O)c2c1
- inhibition [1]: inactive

Compound: Cc1cccc(Cn2c(=S)oc3ccc(C)cc32)c1
- inhibition at 100 µM [1]: 32%

Compound: Cc1ccc2oc(=S)n(Cc3ccccc3Cl)c2c1
- inhibition [1]: inactive

Compound: CC(C)(C)c1ccc2oc(=S)n(Cc3ccccc3)c2c1
- inhibition [1]: inactive

Compound: CC(C)c1ccc2oc(=S)n(Cc3ccccc3)c2c1
- Ki [2]: 1000 to 3000 nM
- inhibition [1]: inactive

Compound: COC(=O)CC1CC(c2ccc(O)cc2)=NO1 (configuration not stated)
- inhibition at 100 µM [1]: 8%

Compound: Cc1ccc2oc(=O)n(Cc3ccccc3)c2c1
- inhibition [1]: inactive

Compound: Cc1ccc2oc(=S)n(Cc3ccc(F)cc3)c2c1
- inhibition at 100 µM [1]: 25%

Compound: S=c1oc2ccc(Cl)cc2n1Cc1ccccc1
- inhibition at 100 µM [1]: 34%

Compound: COc1cccc(Cn2c(=S)oc3ccc(C)cc32)c1
- inhibition at 100 µM [1]: 47%

Compound: Cc1ccc2oc(=S)n(Cc3ccccc3F)c2c1
- inhibition at 100 µM [1]: 28%

Compound: Cc1ccc2oc(=S)n(Cc3ccc([N+](=O)[O-])cc3)c2c1
- inhibition at 100 µM [1]: 13%

Compound: Cc1ccc2oc(=S)n(Cc3cccc(O)c3)c2c1
- Ki [2]: 100 to 600 nM
- inhibition at 100 µM [1]: 46%

Compound: Cc1cccc2oc(=S)n(Cc3ccccc3)c12
- inhibition [1]: inactive

Compound: O=c1oc2ccc(C(F)(F)F)cc2n1Cc1ccc(F)c(O)c1
- inhibition [1]: inactive
